Laboratory results reported in ChEMBL document CHEMBL1124042, “Synthesis and potential antipsychotic activity of 1H-imidazo[1,2-c]pyrazolo[3,4-e]pyrimidines” (J Med Chem, 1988).

What was measured:
[1] = Displacement of [3H]flunitrazepam from GABA-A benzodiazepine receptor of rat brain
Summary of the method: (§1)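 Rat brain radioligand displacement binding. IC50 values (μM) were derived by nonlinear regression from four or five concentrations of compound.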

[2] = target: T1, Adrenergic receptor alpha-1 (Rattus norvegicus, UniProt P15823+P23944+P43140); assay: Displacement of [3H]WB-4101 from alpha-1 adrenergic receptor in rat brain; type: tissue-based; summary of the method: as §1
T1 sequence (P15823 whole entry): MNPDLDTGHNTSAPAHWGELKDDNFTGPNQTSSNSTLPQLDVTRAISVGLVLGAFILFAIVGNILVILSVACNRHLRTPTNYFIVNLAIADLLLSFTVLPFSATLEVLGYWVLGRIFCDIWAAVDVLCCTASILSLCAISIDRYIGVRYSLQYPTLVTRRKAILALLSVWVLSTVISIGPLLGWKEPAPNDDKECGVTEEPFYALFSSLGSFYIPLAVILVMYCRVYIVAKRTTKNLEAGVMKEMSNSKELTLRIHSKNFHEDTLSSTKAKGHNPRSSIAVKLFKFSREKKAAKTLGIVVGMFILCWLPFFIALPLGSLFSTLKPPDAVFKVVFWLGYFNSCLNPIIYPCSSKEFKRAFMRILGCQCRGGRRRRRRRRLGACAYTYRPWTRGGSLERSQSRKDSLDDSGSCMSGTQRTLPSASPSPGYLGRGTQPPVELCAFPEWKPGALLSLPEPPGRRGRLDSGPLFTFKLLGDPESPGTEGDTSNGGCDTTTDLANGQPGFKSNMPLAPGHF
T1 sequence (P23944 whole entry): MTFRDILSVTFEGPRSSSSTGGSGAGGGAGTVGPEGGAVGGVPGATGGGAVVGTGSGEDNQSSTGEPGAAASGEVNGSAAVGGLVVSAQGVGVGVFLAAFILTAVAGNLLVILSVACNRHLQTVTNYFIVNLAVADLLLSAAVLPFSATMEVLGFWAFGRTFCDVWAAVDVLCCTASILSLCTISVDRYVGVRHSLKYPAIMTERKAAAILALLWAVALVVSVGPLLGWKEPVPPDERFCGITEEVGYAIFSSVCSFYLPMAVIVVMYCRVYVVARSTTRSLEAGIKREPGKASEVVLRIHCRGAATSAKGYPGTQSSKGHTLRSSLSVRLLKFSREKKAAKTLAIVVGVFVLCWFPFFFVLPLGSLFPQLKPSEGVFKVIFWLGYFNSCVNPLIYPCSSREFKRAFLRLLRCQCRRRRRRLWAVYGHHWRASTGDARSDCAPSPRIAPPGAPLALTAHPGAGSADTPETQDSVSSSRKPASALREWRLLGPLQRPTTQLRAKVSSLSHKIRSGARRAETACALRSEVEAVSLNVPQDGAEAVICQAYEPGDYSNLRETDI
T1 sequence (P43140 whole entry): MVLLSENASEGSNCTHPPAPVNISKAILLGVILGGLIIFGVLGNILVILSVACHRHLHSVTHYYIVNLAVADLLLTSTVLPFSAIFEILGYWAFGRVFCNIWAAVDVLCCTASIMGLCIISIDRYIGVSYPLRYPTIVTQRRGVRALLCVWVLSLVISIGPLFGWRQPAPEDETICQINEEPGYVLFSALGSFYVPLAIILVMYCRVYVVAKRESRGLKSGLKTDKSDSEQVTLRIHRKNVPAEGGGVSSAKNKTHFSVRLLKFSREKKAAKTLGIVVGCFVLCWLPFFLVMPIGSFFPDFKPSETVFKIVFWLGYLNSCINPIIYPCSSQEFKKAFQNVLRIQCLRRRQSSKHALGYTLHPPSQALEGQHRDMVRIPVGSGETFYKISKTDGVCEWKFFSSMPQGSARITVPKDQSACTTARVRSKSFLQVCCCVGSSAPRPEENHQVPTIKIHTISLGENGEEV

Rattus norvegicus [3] = assay: Inhibition of Sidman avoidance in rats after peroral administration; type: functional; details: po
Summary of the method: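 Continuous (Sidman) avoidance responding in rats with oral dosing. At least three doses per drug, four animals per dose. ED50 reported ± SEM.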

[4] = target: Beta-1 adrenergic receptor (Rattus norvegicus, UniProt P18090); assay: Displacement of [3H]DHA (Dihydroalprenolol) from beta-1 adrenergic receptor in rat brain; type: tissue-based; summary of the method: as §1
[5] = target: Serotonin 1 (5-HT1) receptor (Rattus norvegicus, UniProt P28564+P30940+P19327+P28565); assay: Displacement of [3H]5-HT from serotonin-1 neurotransmitter receptor in rat brain; type: tissue-based; summary of the method: as §1
[6] = target: Muscarinic acetylcholine receptor; assay: Displacement of [3H]quinuclidinyl benzilate(QNB) from Muscarinic acetylcholine receptor in rat brain; type: tissue-based; summary of the method: as §1
[7] = target: Voltage-gated L-type calcium channel (Rattus norvegicus, UniProt P22002+Q02485+P27732); assay: Displacement of [3H]nitrendipine from L-type [Ca2+] channel of rat brain; type: tissue-based
[8] = target: Beta-2 adrenergic receptor (Rattus norvegicus, UniProt P10608); assay: Displacement of [3H]DHA (Dihydroalprenolol) from beta-2 adrenergic receptor in rat brain; type: tissue-based; summary of the method: as §1
Rattus norvegicus [9] = assay: Inhibition of self-stimulation in rats after the compound administered through perorally; type: functional; details: po
Summary of the method: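 Suppression of high base line self-stimulation in rats after oral dosing. Read-out is ED50 in mg/kg.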

Mus musculus = assay: Inhibition of induction of ataxia in mouse after intraperitoneal administration; type: functional; details: ip
[10] = target: Serotonin 2 (5-HT2) receptor (Rattus norvegicus, UniProt P30994+P08909+P14842); assay: Displacement of [3H]spiroperidol from 5-hydroxytryptamine 2 receptor in rat brain; type: tissue-based; summary of the method: as §1
D(2) dopamine receptor = D(2) dopamine receptor (Rattus norvegicus, UniProt P61169); assay: Displacement of [3H]haloperidol from Dopamine receptor D2 in rat brain; type: tissue-based
D(1A) dopamine receptor = D(1A) dopamine receptor (Rattus norvegicus, UniProt P18901); assay: Displacement of [3H]cis-flupenthixol from Dopamine receptor D1 in rat brain; type: tissue-based
Monkey = assay: Inhibition of Sidman avoidance in squirrel monkeys after the compound administered through perorally; type: functional; details: in Saimiri, po
Summary of the method: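 Oral dosing in squirrel monkeys trained on continuous (Sidman) avoidance responding. ED50 reported ± SEM.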

Sequence of Beta-2 adrenergic receptor (P10608 whole entry): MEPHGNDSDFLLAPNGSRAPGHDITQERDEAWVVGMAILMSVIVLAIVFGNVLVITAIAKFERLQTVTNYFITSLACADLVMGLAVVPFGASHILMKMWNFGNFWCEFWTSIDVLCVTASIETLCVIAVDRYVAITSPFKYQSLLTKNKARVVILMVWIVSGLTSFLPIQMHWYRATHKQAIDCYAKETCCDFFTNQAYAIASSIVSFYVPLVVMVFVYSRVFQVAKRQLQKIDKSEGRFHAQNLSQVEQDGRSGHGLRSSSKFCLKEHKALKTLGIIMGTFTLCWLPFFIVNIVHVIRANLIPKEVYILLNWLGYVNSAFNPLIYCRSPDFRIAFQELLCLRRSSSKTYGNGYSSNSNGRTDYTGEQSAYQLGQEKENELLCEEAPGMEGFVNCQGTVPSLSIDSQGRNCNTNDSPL
Sequence of D(2) dopamine receptor (P61169 whole entry): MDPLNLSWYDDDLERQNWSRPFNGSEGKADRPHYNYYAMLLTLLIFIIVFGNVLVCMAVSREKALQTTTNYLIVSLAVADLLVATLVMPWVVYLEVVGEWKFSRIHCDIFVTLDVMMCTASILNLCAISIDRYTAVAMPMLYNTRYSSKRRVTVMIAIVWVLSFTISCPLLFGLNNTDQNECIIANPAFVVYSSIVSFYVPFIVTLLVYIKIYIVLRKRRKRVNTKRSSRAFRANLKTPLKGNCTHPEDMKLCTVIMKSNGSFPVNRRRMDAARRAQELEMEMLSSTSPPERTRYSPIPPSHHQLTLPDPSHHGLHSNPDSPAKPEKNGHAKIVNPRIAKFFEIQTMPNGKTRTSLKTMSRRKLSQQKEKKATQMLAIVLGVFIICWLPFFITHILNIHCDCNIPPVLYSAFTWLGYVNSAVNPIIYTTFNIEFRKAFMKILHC
Sequence of Beta-1 adrenergic receptor (P18090 whole entry): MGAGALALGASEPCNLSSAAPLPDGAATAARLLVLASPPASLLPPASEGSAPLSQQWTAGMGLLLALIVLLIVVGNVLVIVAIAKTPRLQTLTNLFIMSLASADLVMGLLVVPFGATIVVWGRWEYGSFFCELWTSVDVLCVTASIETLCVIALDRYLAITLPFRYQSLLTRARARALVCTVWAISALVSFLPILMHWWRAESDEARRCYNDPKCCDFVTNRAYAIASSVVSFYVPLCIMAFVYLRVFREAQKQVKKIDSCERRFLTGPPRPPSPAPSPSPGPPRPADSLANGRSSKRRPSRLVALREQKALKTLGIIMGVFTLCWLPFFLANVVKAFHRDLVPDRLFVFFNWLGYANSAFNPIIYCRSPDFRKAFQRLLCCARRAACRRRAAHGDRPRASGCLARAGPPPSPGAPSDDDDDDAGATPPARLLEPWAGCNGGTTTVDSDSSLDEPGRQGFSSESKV
Sequence of D(1A) dopamine receptor (P18901 whole entry): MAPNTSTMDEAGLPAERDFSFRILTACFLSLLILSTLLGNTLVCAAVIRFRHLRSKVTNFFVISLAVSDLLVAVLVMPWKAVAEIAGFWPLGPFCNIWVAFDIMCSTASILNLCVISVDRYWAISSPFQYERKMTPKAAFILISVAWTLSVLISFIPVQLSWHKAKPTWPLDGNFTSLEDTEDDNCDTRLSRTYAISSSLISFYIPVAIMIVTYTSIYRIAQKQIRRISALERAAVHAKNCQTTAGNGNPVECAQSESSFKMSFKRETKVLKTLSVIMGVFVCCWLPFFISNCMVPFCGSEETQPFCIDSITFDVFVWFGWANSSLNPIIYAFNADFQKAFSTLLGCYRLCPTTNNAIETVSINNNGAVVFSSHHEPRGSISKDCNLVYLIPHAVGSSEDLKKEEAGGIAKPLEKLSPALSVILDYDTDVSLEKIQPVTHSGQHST

- IC50 [1]: > 1 µM
- IC50 [2]: > 10 µM
- IC50 [4]: > 10 µM
- IC50 [5]: > 10 µM
- IC50 [6]: > 10 µM
- IC50 [7]: > 10 µM
- IC50 [8]: > 10 µM
- IC50 [10]: > 10 µM
- IC50 (D(2) dopamine receptor): > 10 µM
- IC50 (D(1A) dopamine receptor): > 10 µM
Structure (SMILES): CCC1CN2C(C)=Nc3c(C)nn(C)c3C2=N1 (centres undefined)
- ED50 (Rattus norvegicus [3]): 19.2 mg/kg
- ED50 (Rattus norvegicus [9]): 10.8 mg/kg
- ED50 (Mus musculus): > 100 mg/kg
- ED50 (Monkey): 7.25 mg/kg
